Active and inactive are the calls of the source. The rule behind the calls is not given here.
How the values were obtained:
[1] = target: Cyclin-dependent kinase 1/cyclin B1 (Homo sapiens, UniProt P06493); experiment: Inhibition of human cdc2/cyclin B assessed as [32P] incorporation in histone H1 from [gamma32P]ATP; type: protein-complex assay
Saccharomyces cerevisiae [2] = experiment: Increase in PHO81 mRNA level in delta snq2, delta pdr5 and delta erg6 knock out yeast YRP1 at 25 µM after 2 hrs by high-density oligonucleotide array; type: functional, organism-based; conditions: 25 M
Summary of the method: (§1)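 Drug-sensitized S. cerevisiae cultures grown to late logarithmic phase, then exposed to 25 μM inhibitor for 2 h. Polyadenylated mRNA isolated, converted to biotin-labeled cRNA and hybridized to a set of four high-density arrays carrying more than 260,000 25-nucleotide oligomers. Transcripts scored as changed when they shifted more than twofold in triplicate hybridizations for each of two independent experiments.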

Saccharomyces cerevisiae [3] = experiment: Increase in HSP12 mRNA level in delta snq2, delta pdr5 and delta erg6 knock out yeast YRP1 at 25 µM after 2 hrs by high-density oligonucleotide array; type: functional, organism-based; summary of the method: as §1
Saccharomyces cerevisiae [4] = experiment: Increase in PCL5 mRNA level in delta snq2, delta pdr5 and delta erg6 knock out yeast YRP1 at 25 µM after 2 hrs by high-density oligonucleotide array; type: functional, organism-based; summary of the method: as §1
Saccharomyces cerevisiae [5] = experiment: Increase in CTT1 mRNA level in delta snq2, delta pdr5 and delta erg6 knock out yeast YRP1 at 25 µM after 2 hrs by high-density oligonucleotide array; type: functional, organism-based; conditions: 25 M; summary of the method: as §1
Saccharomyces cerevisiae [6] = experiment: Increase in PHO5 mRNA level in delta snq2, delta pdr5 and delta erg6 knock out yeast YRP1 at 25 µM after 2 hrs by high-density oligonucleotide array; type: functional, organism-based; summary of the method: as §1
Saccharomyces cerevisiae [7] = experiment: Increase in UB14 mRNA level in delta snq2, delta pdr5 and delta erg6 knock out yeast YRP1 at 25 µM after 2 hrs by high-density oligonucleotide array; type: functional, organism-based; summary of the method: as §1
Saccharomyces cerevisiae [8] = experiment: Increase in PHO84 mRNA level in delta snq2, delta pdr5 and delta erg6 knock out yeast YRP1 at 25 µM after 2 hrs by high-density oligonucleotide array; type: functional, organism-based; summary of the method: as §1
Saccharomyces cerevisiae [9] = experiment: Increase in PHO8 mRNA level in delta snq2, delta pdr5 and delta erg6 knock out yeast YRP1 at 25 µM after 2 hrs by high-density oligonucleotide array; type: functional, organism-based; summary of the method: as §1
Saccharomyces cerevisiae [10] = experiment: Increase in YBR296c mRNA level in delta snq2, delta pdr5 and delta erg6 knock out yeast YRP1 at 25 µM after 2 hrs by high-density oligonucleotide array; type: functional, organism-based; conditions: 25 M; summary of the method: as §1
Saccharomyces cerevisiae [11] = experiment: Increase in PHO80 mRNA level in delta snq2, delta pdr5 and delta erg6 knock out yeast YRP1 at 25 µM after 2 hrs by high-density oligonucleotide array; type: functional, organism-based; summary of the method: as §1
[12] = target: T1, Cyclin-dependent kinase 1 (Saccharomyces cerevisiae S288c, UniProt P00546); experiment: Inhibition of yeast W303 cdc28 phosphorylation assessed as [32P] incorporation in histone H1 from [gamma32P]ATP by scintillation counting
T1 sequence (P00546 whole entry): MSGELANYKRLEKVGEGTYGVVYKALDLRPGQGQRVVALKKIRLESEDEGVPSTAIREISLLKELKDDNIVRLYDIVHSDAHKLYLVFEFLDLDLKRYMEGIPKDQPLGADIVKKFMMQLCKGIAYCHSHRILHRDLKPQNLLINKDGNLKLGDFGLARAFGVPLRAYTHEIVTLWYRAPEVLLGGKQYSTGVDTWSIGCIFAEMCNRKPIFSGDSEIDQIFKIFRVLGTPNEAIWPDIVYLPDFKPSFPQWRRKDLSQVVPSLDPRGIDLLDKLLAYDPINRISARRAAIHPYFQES

[13] = target: Cyclin-dependent protein kinase PHO85 (Saccharomyces cerevisiae S288c, UniProt P17157); experiment: Inhibition of yeast W303 Pho85 phosphorylation assessed as [32P] incorporation in histone H1 from [gamma32P]ATP by scintillation counting
[14] = target: Serine/threonine-protein kinase KIN28 (Saccharomyces cerevisiae S288c, UniProt P06242); experiment: Inhibition of yeast W303 Kin28 phosphorylation assessed as [32P] incorporation in histone H1 from [gamma32P]ATP by scintillation counting
[15] = target: Meiotic mRNA stability protein kinase SSN3 (Saccharomyces cerevisiae S288c, UniProt P39073); experiment: Inhibition of yeast W303 Srb10 phosphorylation assessed as [32P] incorporation in histone H1 from [gamma32P]ATP by scintillation counting
[16] = target: Serine/threonine-protein kinase CAK1 (Saccharomyces cerevisiae S288c, UniProt P43568); experiment: Inhibition of yeast W303 Cak1 phosphorylation assessed as [32P] incorporation in histone H1 from [gamma32P]ATP by scintillation counting
Saccharomyces cerevisiae [17] = experiment: Growth inhibition of delta snq2, delta pdr5 and delta erg6 knock out yeast YRP1 after 2 hrs; type: functional
Saccharomyces cerevisiae [18] = experiment: Growth inhibition of delta snq2, delta pdr5 and delta erg6 knock out yeast YRP1 assessed as induction of uniform arrest morphology; type: functional, organism-based
Saccharomyces cerevisiae [19] = experiment: Growth inhibition of delta snq2, delta pdr5 and delta erg6 knock out yeast YRP1 assessed as synchronization by FACS analysis; type: functional, organism-based
MRC5 [20] = experiment: Cell cycle arrest in human MRC5 cells assessed as accumulation at G1/S phase at high concentration after 18 hrs by FACS analysis; type: functional, cell-based
MRC5 [21] = experiment: Cell cycle arrest in human MRC5 cells assessed as accumulation at G2/M phase at high concentration after 18 hrs by FACS analysis; type: functional, cell-based
MRC5 [22] = experiment: Cell cycle arrest in human MRC5 cells assessed as accumulation at G1/S phase at low concentration after 18 hrs by FACS analysis; type: functional, cell-based
[23] = target: Protein kinase C gamma type (Homo sapiens, UniProt P05129); experiment: Inhibition of human PKCgamma
[24] = target: Protein kinase C delta type (Homo sapiens, UniProt Q05655); experiment: Inhibition of human PKCdelta
[25] = target: Protein kinase C epsilon type (Homo sapiens, UniProt Q02156); experiment: Inhibition of human PKCepsilon
Chain of Protein kinase C epsilon type (Q02156 whole entry): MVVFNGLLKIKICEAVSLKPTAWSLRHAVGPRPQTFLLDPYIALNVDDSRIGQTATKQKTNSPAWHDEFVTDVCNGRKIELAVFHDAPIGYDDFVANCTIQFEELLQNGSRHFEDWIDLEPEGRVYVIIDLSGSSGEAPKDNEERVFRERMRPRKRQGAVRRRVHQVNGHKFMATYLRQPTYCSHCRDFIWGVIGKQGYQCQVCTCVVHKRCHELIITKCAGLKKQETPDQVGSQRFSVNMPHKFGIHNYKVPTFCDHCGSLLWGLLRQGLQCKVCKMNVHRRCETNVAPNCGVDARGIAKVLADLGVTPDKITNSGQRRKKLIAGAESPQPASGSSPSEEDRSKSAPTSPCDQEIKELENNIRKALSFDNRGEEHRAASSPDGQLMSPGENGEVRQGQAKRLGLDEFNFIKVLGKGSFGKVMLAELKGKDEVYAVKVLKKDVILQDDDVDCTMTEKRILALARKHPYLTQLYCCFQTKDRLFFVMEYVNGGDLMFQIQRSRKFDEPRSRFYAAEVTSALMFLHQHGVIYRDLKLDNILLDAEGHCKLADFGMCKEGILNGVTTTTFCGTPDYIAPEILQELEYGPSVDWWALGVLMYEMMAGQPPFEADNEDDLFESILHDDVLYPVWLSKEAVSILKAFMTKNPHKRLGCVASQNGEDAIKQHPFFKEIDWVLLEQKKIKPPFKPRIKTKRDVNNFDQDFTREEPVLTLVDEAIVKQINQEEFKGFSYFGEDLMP

[26] = target: Protein kinase C eta type (Homo sapiens, UniProt P24723); experiment: Inhibition of human PKCeta
Chain of Protein kinase C eta type (P24723 whole entry): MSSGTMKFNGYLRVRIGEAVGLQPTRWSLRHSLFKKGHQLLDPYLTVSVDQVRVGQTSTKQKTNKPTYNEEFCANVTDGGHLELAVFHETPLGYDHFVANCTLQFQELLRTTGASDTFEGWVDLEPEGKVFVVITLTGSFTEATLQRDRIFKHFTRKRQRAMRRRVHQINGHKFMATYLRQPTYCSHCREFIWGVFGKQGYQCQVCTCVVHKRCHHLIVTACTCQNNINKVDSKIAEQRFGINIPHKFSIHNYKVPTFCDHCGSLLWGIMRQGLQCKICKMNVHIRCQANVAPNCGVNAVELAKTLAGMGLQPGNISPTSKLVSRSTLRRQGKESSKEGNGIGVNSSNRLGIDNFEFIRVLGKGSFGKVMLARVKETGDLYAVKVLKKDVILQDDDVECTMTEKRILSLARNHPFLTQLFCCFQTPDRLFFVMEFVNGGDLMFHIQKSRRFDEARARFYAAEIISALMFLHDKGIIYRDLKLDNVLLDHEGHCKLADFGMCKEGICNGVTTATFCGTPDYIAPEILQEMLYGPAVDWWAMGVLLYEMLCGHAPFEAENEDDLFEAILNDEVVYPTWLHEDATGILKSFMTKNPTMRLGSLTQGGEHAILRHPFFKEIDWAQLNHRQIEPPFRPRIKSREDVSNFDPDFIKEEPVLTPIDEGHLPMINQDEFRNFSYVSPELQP

[27] = target: Protein kinase C zeta type (Homo sapiens, UniProt Q05513); experiment: Inhibition of human PKCzeta
[28] = target: Cyclin-dependent kinase 4/cyclin D1 (Homo sapiens, UniProt P11802); experiment: Inhibition of human cdk4/cyclin D1; type: protein-complex assay
Chain of Cyclin-dependent kinase 4/cyclin D1 (P11802 whole entry): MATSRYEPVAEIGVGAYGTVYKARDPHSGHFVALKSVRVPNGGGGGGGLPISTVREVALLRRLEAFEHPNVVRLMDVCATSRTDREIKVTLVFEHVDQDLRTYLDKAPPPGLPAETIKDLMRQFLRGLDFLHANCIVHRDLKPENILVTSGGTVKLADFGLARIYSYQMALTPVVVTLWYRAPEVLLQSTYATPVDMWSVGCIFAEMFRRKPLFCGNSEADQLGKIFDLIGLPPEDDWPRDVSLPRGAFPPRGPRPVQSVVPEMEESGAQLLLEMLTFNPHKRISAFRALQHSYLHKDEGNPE
Chain of Cyclin-dependent kinase 4/cyclin D1 (P24385 whole entry, further chain): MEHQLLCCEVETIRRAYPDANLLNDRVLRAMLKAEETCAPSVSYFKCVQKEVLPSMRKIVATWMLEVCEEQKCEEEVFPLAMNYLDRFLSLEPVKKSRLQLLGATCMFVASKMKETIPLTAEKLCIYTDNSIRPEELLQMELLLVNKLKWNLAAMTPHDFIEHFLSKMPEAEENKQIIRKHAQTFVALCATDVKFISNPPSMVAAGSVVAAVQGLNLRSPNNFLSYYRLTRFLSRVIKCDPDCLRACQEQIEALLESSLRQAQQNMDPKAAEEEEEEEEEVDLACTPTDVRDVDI

[29] = target: Mitogen-activated protein kinase 3 (Homo sapiens, UniProt P27361); experiment: Inhibition of human Erk1
Chain of Mitogen-activated protein kinase 3 (P27361 whole entry): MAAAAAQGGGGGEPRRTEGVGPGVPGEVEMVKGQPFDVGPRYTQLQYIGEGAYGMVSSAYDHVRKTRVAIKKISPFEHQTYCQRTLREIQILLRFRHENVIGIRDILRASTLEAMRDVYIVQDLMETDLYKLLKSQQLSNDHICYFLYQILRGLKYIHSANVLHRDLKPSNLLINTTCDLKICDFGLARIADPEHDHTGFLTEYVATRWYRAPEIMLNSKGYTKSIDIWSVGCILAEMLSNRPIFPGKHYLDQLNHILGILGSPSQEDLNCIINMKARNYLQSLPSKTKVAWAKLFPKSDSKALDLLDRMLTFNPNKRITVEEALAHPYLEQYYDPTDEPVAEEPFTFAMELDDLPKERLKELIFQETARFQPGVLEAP

[30] = target: c-Jun N-terminal kinase, JNK (Homo sapiens, UniProt P45983+P53779+P45984); experiment: Inhibition of human JNK
[31] = target: Protein kinase C alpha type (Homo sapiens, UniProt P17252); experiment: Inhibition of human PKCalpha
[32] = target: T2, Protein kinase C beta type (Homo sapiens, UniProt P05771); experiment: Inhibition of human PKCbeta1
T2 sequence (P05771 whole entry): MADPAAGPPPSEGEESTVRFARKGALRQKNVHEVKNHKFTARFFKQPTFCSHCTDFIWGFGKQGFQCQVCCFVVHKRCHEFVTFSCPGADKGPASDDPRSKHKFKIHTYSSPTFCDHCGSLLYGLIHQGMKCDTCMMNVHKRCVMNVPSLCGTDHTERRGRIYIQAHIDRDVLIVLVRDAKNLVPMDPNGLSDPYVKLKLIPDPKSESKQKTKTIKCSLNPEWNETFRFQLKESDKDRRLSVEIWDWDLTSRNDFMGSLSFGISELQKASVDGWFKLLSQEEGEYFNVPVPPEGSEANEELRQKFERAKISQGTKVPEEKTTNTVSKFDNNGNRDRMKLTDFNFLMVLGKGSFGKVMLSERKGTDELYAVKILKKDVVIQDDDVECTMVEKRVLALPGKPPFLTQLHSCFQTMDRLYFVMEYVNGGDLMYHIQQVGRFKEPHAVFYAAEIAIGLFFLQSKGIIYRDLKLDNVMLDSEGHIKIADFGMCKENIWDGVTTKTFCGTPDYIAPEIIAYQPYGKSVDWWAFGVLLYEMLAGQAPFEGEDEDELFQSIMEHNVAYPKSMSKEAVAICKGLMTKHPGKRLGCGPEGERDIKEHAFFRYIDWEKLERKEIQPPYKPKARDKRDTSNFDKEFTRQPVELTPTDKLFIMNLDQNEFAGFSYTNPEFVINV

[33] = target: T2, Protein kinase C beta type; experiment: Inhibition of human PKCbeta2
[34] = Inhibition of human cAMP-dependent protein kinase
[35] = Inhibition of human cGMP-dependent protein kinase
[36] = Inhibition of human casein kinase 1
[37] = target: Glycogen synthase kinase-3 beta (Homo sapiens, UniProt P49841); experiment: Inhibition of human GSK3-beta
Chain of Glycogen synthase kinase-3 beta (P49841 whole entry): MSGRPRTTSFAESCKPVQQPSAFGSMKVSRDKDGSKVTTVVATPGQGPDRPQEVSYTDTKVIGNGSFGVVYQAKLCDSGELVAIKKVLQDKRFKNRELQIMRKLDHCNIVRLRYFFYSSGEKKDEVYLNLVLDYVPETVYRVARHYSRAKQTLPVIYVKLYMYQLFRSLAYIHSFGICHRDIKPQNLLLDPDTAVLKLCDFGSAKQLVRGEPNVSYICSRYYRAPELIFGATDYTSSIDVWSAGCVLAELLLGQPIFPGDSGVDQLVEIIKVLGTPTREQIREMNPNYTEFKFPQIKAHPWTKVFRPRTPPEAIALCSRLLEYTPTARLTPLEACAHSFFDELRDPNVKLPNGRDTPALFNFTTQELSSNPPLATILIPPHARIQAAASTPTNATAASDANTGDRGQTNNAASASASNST

Casein kinase 2 = Casein kinase 2 (Homo sapiens, UniProt P67870+P68400+P19784+Q8NEV1); experiment: Inhibition of human casein kinase 2; type: protein assay
[38] = Inhibition of human Raf kinase
[39] = Inhibition of human v-abl
Cdc2 [40] = target: T3, Cdc2 (Patiria pectinifera, UniProt Q17066); experiment: Inhibition of starfish cdc2/cyclin B assessed as [32P] incorporation in histone H1 from 150 µM [gamma32P]ATP
T3 sequence (Q17066 whole entry): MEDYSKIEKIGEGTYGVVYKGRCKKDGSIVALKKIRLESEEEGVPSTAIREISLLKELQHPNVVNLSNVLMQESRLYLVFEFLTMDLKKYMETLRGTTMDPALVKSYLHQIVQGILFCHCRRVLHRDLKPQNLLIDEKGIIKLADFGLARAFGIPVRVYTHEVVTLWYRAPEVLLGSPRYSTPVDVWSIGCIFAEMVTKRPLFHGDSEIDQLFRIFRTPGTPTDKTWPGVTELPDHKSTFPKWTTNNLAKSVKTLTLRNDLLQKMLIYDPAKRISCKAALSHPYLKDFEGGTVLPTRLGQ

Cdc2 [41] = target: T3, Cdc2; experiment: Inhibition of starfish cdc2/cyclin B assessed as [32P] incorporation in histone H1 from 1.5 mM [gamma32P]ATP
[42] = target: T4, Cyclin-dependent kinase 2 (Homo sapiens, UniProt P24941); experiment: Inhibition of human cdk2/cyclin A
[43] = target: T4, Cyclin-dependent kinase 2; experiment: Inhibition of human cdk2/cyclin E
[44] = target: Cyclin-dependent kinase 5/CDK5 activator 1 (Homo sapiens, UniProt Q00535); experiment: Inhibition of human cdk5/p35; type: protein-complex assay
Insulin receptor = Insulin receptor (Homo sapiens, UniProt P06213); experiment: Inhibition of human insulin receptor
[45] = target: T1, Cyclin-dependent kinase 1; experiment: Inhibition of Saccharomyces cerevisiae cdc28
[46] = Growth inhibition human NCI60 cells; type: functional
KM12 = experiment: Growth inhibition human KM12 cells; type: functional
NCI-H522 = experiment: Growth inhibition human NCI-H522 cells; type: functional

SMILES | IC50 [23] [µM] | IC50 [24] [µM] | IC50 [25] [µM] | IC50 [26] [µM] | IC50 [27] [µM] | IC50 [28] [µM] | IC50 [29] [µM] | IC50 [30] [µM] | IC50 [31] [µM] | IC50 [32] [µM] | IC50 [33] [µM] | IC50 [34] [µM] | IC50 [35] [µM] | IC50 [36] [µM] | IC50 [37] [µM] | IC50 (Casein kinase 2) [µM] | IC50 [38] [µM] | IC50 [39] [µM] | further results
CC(C)n1cnc2c(Nc3cccc(Cl)c3)nc(NCCO)nc21 | – | – | – | – | – | – | – | – | – | – | – | – | – | – | – | – | – | – | IC50 [1]: 0.34 µM
CC(C)n1cnc2c(N(C)c3cccc(Cl)c3)nc(NCCO)nc21 | – | – | – | – | – | – | – | – | – | – | – | – | – | – | – | – | – | – | Activity (Saccharomyces cerevisiae [2]): inactive; Activity (Saccharomyces cerevisiae [3]): inactive; Activity (Saccharomyces cerevisiae [4]): inactive; Activity (Saccharomyces cerevisiae [5]): inactive; Activity (Saccharomyces cerevisiae [6]): inactive; Activity (Saccharomyces cerevisiae [7]): inactive; Activity (Saccharomyces cerevisiae [8]): inactive; Activity (Saccharomyces cerevisiae [9]): inactive; Activity (Saccharomyces cerevisiae [10]): inactive; Activity (Saccharomyces cerevisiae [11]): inactive; IC50 [12]: > 500 µM; IC50 [13]: > 500 µM; IC50 [14]: > 500 µM; IC50 [15]: > 500 µM; IC50 [16]: > 500 µM; GI50 (Saccharomyces cerevisiae [17]): 200 µM; Activity (Saccharomyces cerevisiae [18]): inactive; Activity (Saccharomyces cerevisiae [19]): inactive
COc1ccc(CNc2nc(N(CCO)CCO)nc3c2ncn3C(C)C)cc1 | – | – | – | – | – | – | – | – | – | – | – | – | – | – | – | – | – | – | Activity (MRC5 [20]): Active; Activity (MRC5 [21]): Active; Activity (MRC5 [22]): Active
CC(C)[C@H](CO)Nc1nc(Nc2ccc(C(=O)O)c(Cl)c2)c2ncn(C(C)C)c2n1 [PURVALANOL B] | > 100 | > 100 | > 100 | > 100 | > 100 | > 10 | 3.33 | > 10 | > 100 | > 100 | > 100 | 3.8 | > 100 | > 3.33 | > 10 | > 10 | > 10 | > 100 | –
CC(C)[C@H](CO)Nc1nc(Nc2cccc(Cl)c2)c2ncn(C(C)C)c2n1 [PURVALANOLA] | > 10 | > 100 | > 100 | > 100 | > 100 | 0.85 | 9 | > 1 | > 10 | > 10 | > 10 | 9 | > 10 | > 3.33 | > 10 | > 10 | > 1 | > 10 | IC50 (Cdc2 [40]): 0.04 µM; IC50 (Cdc2 [41]): 0.5 µM; IC50 [42]: 0.07 µM; IC50 [43]: 0.035 µM; IC50 [44]: 0.075 µM; IC50 (Insulin receptor): 5 µM; IC50 [45]: 0.08 µM; GI50 [46]: 2 µM; GI50 (KM12): 0.076 µM; GI50 (NCI-H522): 0.347 µM
